Laboratory results published in ChEMBL document CHEMBL1125428, “Development of 2,3-dihydro-6-(3-phenoxypropyl)-2-(2-phenylethyl)-5-benzofuranol (L-670,630) as a potent and orally active inhibitor of 5-lipoxygenase” (J Med Chem, 1992).
pIC50: −log10 of the molar value.

What was measured:
[1] = molecular target: T1, Polyunsaturated fatty acid 5-lipoxygenase (Rattus norvegicus, UniProt P12527); assay: Tested for its inhibitory activity against arachidonic acid in rat 5-lipoxygenase.
T1 sequence (P12527 whole entry): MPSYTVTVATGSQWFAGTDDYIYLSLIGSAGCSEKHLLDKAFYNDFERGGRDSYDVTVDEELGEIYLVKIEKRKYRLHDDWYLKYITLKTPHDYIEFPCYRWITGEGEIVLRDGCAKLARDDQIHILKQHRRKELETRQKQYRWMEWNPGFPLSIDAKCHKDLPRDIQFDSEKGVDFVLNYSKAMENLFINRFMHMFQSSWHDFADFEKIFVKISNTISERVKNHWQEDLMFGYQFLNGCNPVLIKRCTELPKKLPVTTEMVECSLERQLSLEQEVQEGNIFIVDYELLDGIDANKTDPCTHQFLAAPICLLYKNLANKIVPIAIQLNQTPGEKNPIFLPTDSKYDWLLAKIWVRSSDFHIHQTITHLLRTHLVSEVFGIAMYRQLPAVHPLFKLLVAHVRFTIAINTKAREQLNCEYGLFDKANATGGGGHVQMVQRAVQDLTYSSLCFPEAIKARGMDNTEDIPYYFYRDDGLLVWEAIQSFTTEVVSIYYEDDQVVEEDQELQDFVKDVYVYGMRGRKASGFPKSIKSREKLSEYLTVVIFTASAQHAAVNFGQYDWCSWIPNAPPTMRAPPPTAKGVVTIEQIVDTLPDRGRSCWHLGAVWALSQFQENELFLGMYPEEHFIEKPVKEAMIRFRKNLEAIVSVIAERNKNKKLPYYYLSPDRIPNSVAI
How it was run: (§1)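 10000g supernatant from rat PMN leukocytes incubated 10 min with [14C]arachidonic acid. 5-Lipoxygenase activity taken as percentage conversion to 5-HETE plus 5,12-diHETEs.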

Canis familiaris = species on record: Canis familiaris; assay: Effect on methemoglobin formation in canine venous blood containing heparin; type: functional, Canis lupus familiaris
[2] = molecular target: Arachidonate 5-lipoxygenase (Homo sapiens); assay: Inhibitory activity of LTB4 production in human PMN
Rattus norvegicus [3] = assay: Percentage inhibition against antigen induced dyspnea in hyperactive inbred rat at a dose of 0.5 mg/kg; type: functional; details: for inhibition in vivo at 0.5 mg/kg: Rattus norvegicus
How it was run: (§2)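 Inbred hyperreactive rats, six per group, dosed po 2 h before aerosol ovalbumin challenge, with drug suspension or vehicle (0.4% Methocel/0.5% Tween 80, 10 mL/kg). Methysergide 3 mg/kg iv given 5 min before antigen. Dyspnea duration recorded by pneumotachograph. % inhibition of duration is relative to vehicle controls. Student's t test used; ED50 from linear regression.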

Rattus norvegicus [4] = species on record: Rattus norvegicus; assay: Percentage inhibition against antigen induced dyspnea in hyperactive inbred rat at a dose of […]; type: functional
[5] = Measure of AUCpo/AUCiv x 100% of the parent compound before (free) and after (total) beta-glucuronidase treatment; total 76%; type: ADME, organism-based; details: in vivo, po; read-out: Bioavailabiility
[6] = Peak concentration of drug in rat plasma after oral dosing at 20 mg/kg. Concentration of parent compound was measured before (free) and after (total) beta-glucuronidase treatment; total 3.8 uM; type: ADME, organism-based; set-up: dose 20 mg/kg, route oral; details: read-out: Plasma level
Rattus norvegicus [7] = species on record: Rattus norvegicus; assay: Effective dose against antigen induced dyspnea in hyperactive inbred rat at a dose of […]; type: functional
Rattus norvegicus [8] = assay: Percentage inhibition against antigen induced dyspnea in hyperactive inbred rat at a dose of 0.05 mg/kg; type: functional; how it was run: as §2
[9] = Measure of AUCpo/AUCiv x 100% of the parent compound before (free) and after (total) beta-glucuronidase treatment; total 72%; type: ADME, organism-based; details: in vivo, po; read-out: Bioavailabiility
[10] = Peak concentration of drug in rat plasma after oral dosing at 20 mg/kg. Concentration of parent compound was measured before (free) and after (total) beta-glucuronidase treatment; total 2.2 uM; type: ADME, organism-based; set-up: dose 20 mg/kg, route oral; details: read-out: Plasma level
Rattus norvegicus [11] = assay: Peak concentration of drug in rat plasma after oral dosing at 20 mg/kg. Concentration of parent compound was measured before (free) and after (total) beta-glucuronidase treatment; total 0.7 uM; type: functional, organism-based; set-up: dose 20 mg/kg
[12] = Measure of AUCpo/AUCiv x 100% of the parent compound before (free) and after (total) beta-glucuronidase treatment; total 10%; type: ADME, organism-based; details: in vivo, po; read-out: Bioavailabiility
[13] = Peak concentration of drug in rat plasma after oral dosing at 20 mg/kg. Concentration of parent compound was measured before (free) and after (total) beta-glucuronidase treatment; total 3.0 uM; type: ADME, organism-based; set-up: dose 20 mg/kg, route oral; details: read-out: Plasma level
[14] = Measure of AUCpo/AUCiv x 100% of the parent compound before (free) and after (total) beta-glucuronidase treatment; total 4%; type: ADME, organism-based; details: in vivo, po; read-out: Bioavailabiility
[15] = Peak concentration of drug in rat plasma after oral dosing at 20 mg/kg. Concentration of parent compound was measured before (free) and after (total) beta-glucuronidase treatment; total 3.4 uM; type: ADME, organism-based; set-up: dose 20 mg/kg, route oral; details: read-out: Plasma level
[16] = molecular target: T1, Polyunsaturated fatty acid 5-lipoxygenase; assay: The compound was tested for its inhibitory activity against arachidonic acid in rat 5-lipoxygenase; how it was run: as §1
[17] = Measure of AUCpo/AUCiv x 100% of the parent compound before (free) and after (total) beta-glucuronidase treatment; total 27%; type: ADME, organism-based; details: in vivo, po; read-out: Bioavailabiility
[18] = Peak concentration of drug in rat plasma after oral dosing at 20 mg/kg. Concentration of parent compound was measured before (free) and after (total) beta-glucuronidase treatment; total 3.1 uM; type: ADME, organism-based; set-up: dose 20 mg/kg, route oral; details: read-out: Plasma level
Rattus norvegicus [19] = assay: Effective dose against antigen induced dyspnea in hyperactive inbred rat at a dose of 0.5 mg/kg; type: functional; how it was run: as §2

SMILES | pIC50 [1] | Formation (Canis familiaris) | pIC50 [2] | other results
C=CCc1c(O)ccc2c1CC(CCc1ccccc1)O2 (stereo not drawn) | 7.60 | 18% | 7.42 | –
CCCc1cc2c(cc1O)C(C)(C)C(CCc1ccc(SC)cc1)O2 (stereo not drawn) | 7.04 | – | 7.55 | –
CCCc1c(OCCCc2cc3c(cc2O)CC(CCc2ccccc2)O3)ccc(C(C)=O)c1O (stereo not drawn) | 7.28 | 3% | 8.05 | Inhibition (Rattus norvegicus [3]; 0.5 mg/kg): 50%; inhibition in vivo at 0.5 mg/kg (Rattus norvegicus [3]): 50%
C=CCc1cc2c(cc1O)CC(CCc1ccccc1)O2 (stereo not drawn) | 7.77 | 52% | 8.00 | inhibition in vivo at 0.5 mg/kg (Rattus norvegicus [3]): 65%; inhibition in vivo at […] (Rattus norvegicus [4]; dose 1.5 mg/kg): 50%
Oc1cc2c(cc1CCCOc1ccccc1)OCC2 | – | – | 7.24 | –
Oc1cc2c(cc1Cc1ccccc1)OC(CCc1ccccc1)C2 (stereo not drawn) | 7.32 | 6% | 7.74 | bioavailability [5]: 44%; Cmax [6]: 1.6 µM; ED50 at […] (Rattus norvegicus [7]): 0.3 mg/kg; inhibition in vivo at 0.05 mg/kg (Rattus norvegicus [8]): 44%; inhibition in vivo at 0.5 mg/kg (Rattus norvegicus [3]): 53%; inhibition in vivo at […] (Rattus norvegicus [4]; dose 0.15 mg/kg): 44%
CC1(C)c2cc(O)c(CCCOc3ccccc3)cc2OC1CCc1ccc(Cl)cc1 (stereo not drawn) | – | – | 6.33 | –
CC1(C)c2cc(O)c(CCCOc3ccccc3)cc2OC1CCc1ccccc1 (stereo not drawn) | 7.40 | 6% | 7.42 | inhibition in vivo at […] (Rattus norvegicus [4]; dose 1.5 mg/kg): 48%
CCCc1c(O)c(CCCOc2ccc(C3N=NN=N3)cc2)cc2c1CC(CCc1ccccc1)O2 (stereo not drawn) | 7.35 | 2% | 6.97 | bioavailability [9]: 12%; Cmax [10]: 1.6 µM; ED50 at […] (Rattus norvegicus [7]): 0.03 mg/kg; inhibition in vivo at 0.05 mg/kg (Rattus norvegicus [8]): 52%; inhibition in vivo at 0.5 mg/kg (Rattus norvegicus [3]): 64%; inhibition in vivo at […] (Rattus norvegicus [4]; dose 0.15 mg/kg): 61%
C=CCc1cc2c(cc1O)C(C)(C)C(Cc1ccc(OC)cc1)O2 (stereo not drawn) | 6.79 | 1% | 7.31 | inhibition in vivo at […] (Rattus norvegicus [4]; dose 1.5 mg/kg): 68%
CS(=O)(=O)c1ccc(Cc2cc3c(cc2O)CC(CCc2ccccc2)O3)cc1 (stereo not drawn) | – | – | 6.72 | –
Oc1cc2c(cc1CCCOc1ccc(C3N=NN=N3)cc1)OC(CCc1ccccc1)C2 (stereo not drawn) | – | – | 6.70 | –
COc1ccc(CC2Oc3ccc(O)cc3C2C)cc1 (stereo not drawn) | – | 6% | 6.97 | –
CCCc1cc2c(cc1O)C(C)(C)C(CCc1ccc(S(C)(=O)=O)cc1)O2 (stereo not drawn) | – | – | 6.75 | –
Oc1cc2c(cc1CCCSc1nc3ccccc3s1)OC(CCc1ccccc1)C2 (stereo not drawn) | 7.35 | 1% | 7.66 | –
Oc1ccc2c(c1)CC(CCc1ccccc1)O2 (stereo not drawn) | – | 40% | 6.56 | –
C=CCc1cc2c(cc1O)C(C)(C)C(CCc1ccc(OC)cc1)O2 (stereo not drawn) | 7.28 | 2% | 7.33 | Plasma level (Rattus norvegicus [11]): 0 µM; inhibition in vivo at […] (Rattus norvegicus [4]; dose 1.5 mg/kg): 50%
O=C(O)c1ccc(OCCCc2cc3c(cc2O)CC(CCc2ccccc2)O3)cc1 (stereo not drawn) | 7.36 | 3% | 6.45 | –
Oc1cc2c(cc1CCCSc1ccncc1)OC(CCc1ccccc1)C2 (stereo not drawn) | 8.10 | 6% | 7.85 | bioavailability [12]: 11%; Cmax [13]: 1 µM; inhibition in vivo at […] (Rattus norvegicus [4]; dose 1.5 mg/kg): 51%
COc1nc2c(SCCCc3cc4c(cc3O)CC(CCc3ccccc3)O4)cccc2cc1C(=O)O (stereo not drawn) | 7.30 | 1% | 7.43 | bioavailability [14]: 3%; Cmax [15]: 1 µM; ED50 at […] (Rattus norvegicus [7]): < 0.05 mg/kg; inhibition in vivo at 0.05 mg/kg (Rattus norvegicus [8]): 55%; inhibition in vivo at 0.5 mg/kg (Rattus norvegicus [3]): 69%; inhibition in vivo at […] (Rattus norvegicus [4]; dose 0.15 mg/kg): 72%
CCCc1cc2c(cc1O)C(C)C(Cc1ccc(OC)cc1)O2 (stereo not drawn) | – | 6% | 7.74 | pIC50 [16]: 7.46
Oc1cc2c(cc1CCCOc1ccccc1)OC(CCc1ccc(Cl)cc1)C2 (stereo not drawn) | 7.29 | 2.8% | 7.39 | bioavailability [17]: 6%; Cmax [18]: 0.3 µM; ED50 (Rattus norvegicus [19]): 0.07 mg/kg; inhibition in vivo at 0.05 mg/kg (Rattus norvegicus [8]): 56%; inhibition in vivo at […] (Rattus norvegicus [4]; dose 0.15 mg/kg): 66%
CCCc1cc2c(cc1O)C(C)(C)C(CCSc1ccccn1)O2 (stereo not drawn) | 7.36 | – | 7.12 | –
CCCc1cc(Cl)c2c(c1O)C(C)C(Cc1ccc(OC)cc1)O2 (stereo not drawn) | – | – | 6.63 | –
CCCc1c(O)c(CCCOc2ccccc2)cc2c1CC(CCc1ccccc1)O2 (stereo not drawn) | – | 2% | 7.28 | pIC50 [16]: 6.90
